Measured values: ChEMBL document CHEMBL4689842, “EUbOPEN Chemogenomics Library wave 1” (2021)

System: Fibroblast
Experiment: Multiplex assay against human fibroblast
Assay type: toxicity, cell-based
How it was run: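 Cells stained live at seeding with Hoechst33342, BioTracker Green Microtubule Cytoskeleton Dye, MitoTracker Red and Annexin V Alexa Fluor 680 were imaged on a CQ1 microscope at 37°C and 5% CO2 after compound addition. Their classification by CellPathfinder machine-learning gating ran from Hoechst high-intensity objects versus normal cells, to healthy, pyknosed or fragmented nuclei among normal cells, to mitotic or apoptotic among pyknosed cells. Tubulin, mitochondrial-mass and membrane-permeability phenotypes are per cents of healthy-nucleus cells.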

[1] = 12 h, 1 µM, compound concentration 1 uM, replicate 1
[2] = 12 h, 1 µM, compound concentration 1 uM, replicate 2
[3] = 12 h, 10 µM, compound concentration 10 uM, replicate 1
[4] = 12 h, 10 µM, compound concentration 10 uM, replicate 2
[5] = 24 h, 1 µM, compound concentration 1 uM, replicate 1
[6] = 24 h, 1 µM, compound concentration 1 uM, replicate 2
[7] = 24 h, 10 µM, compound concentration 10 uM, replicate 1
[8] = 24 h, 10 µM, compound concentration 10 uM, replicate 2

Question: What does the source list for `COc1cccc2cc(-c3nc([C@H]4CC[C@H](C(=O)O)CC4)n4ncnc(N)c34)[nH]c12` [OSI-027]?
Answer: Population Apoptotic (%) [1]: 58%; Population Fragmented Nuclei (%) [1]: 47%; Population Healthy Nuclei (%) [1]: 40%; Population Hoechst High Intensity Objects (%) [1]: 28%; Population Membrane Permeable-Phenotype (%) [1]: 5%; Population Mitochondria Different-Phenotype (%) [1]: 0%; Population Mitotic Cells (%) [1]: 41%; Population Normal (%) [1]: 71%; Population Pyknosed Nuclei (%) [1]: 11%; Population Tubulin-Different-Phenotype (%) [1]: 7%; Total Cell Count [1]: 382; Population Apoptotic (%) [2]: 57%; Population Fragmented Nuclei (%) [2]: 68%; Population Healthy Nuclei (%) [2]: 22%; Population Hoechst High Intensity Objects (%) [2]: 26%; Population Membrane Permeable-Phenotype (%) [2]: 25%; Population Mitochondria Different-Phenotype (%) [2]: 18%; Population Mitotic Cells (%) [2]: 42%; Population Normal (%) [2]: 73%; Population Pyknosed Nuclei (%) [2]: 9%; Population Tubulin-Different-Phenotype (%) [2]: 31%; Total Cell Count [2]: 98; Population Apoptotic (%) [3]: 72%; Population Fragmented Nuclei (%) [3]: 28%; Population Healthy Nuclei (%) [3]: 56%; Population Hoechst High Intensity Objects (%) [3]: 12%; Population Membrane Permeable-Phenotype (%) [3]: 2%; Population Mitochondria Different-Phenotype (%) [3]: 2%; Population Mitotic Cells (%) [3]: 27%; Population Normal (%) [3]: 87%; Population Pyknosed Nuclei (%) [3]: 14%; Population Tubulin-Different-Phenotype (%) [3]: 0%; Total Cell Count [3]: 281; Population Apoptotic (%) [4]: 20%; Population Fragmented Nuclei (%) [4]: 65%; Population Healthy Nuclei (%) [4]: 26%; Population Hoechst High Intensity Objects (%) [4]: 31%; Population Membrane Permeable-Phenotype (%) [4]: 18%; Population Mitochondria Different-Phenotype (%) [4]: 12%; Population Mitotic Cells (%) [4]: 80%; Population Normal (%) [4]: 68%; Population Pyknosed Nuclei (%) [4]: 8%; Population Tubulin-Different-Phenotype (%) [4]: 6%; Total Cell Count [4]: 88; Population Apoptotic (%) [5]: 53%; Population Fragmented Nuclei (%) [5]: 36%; Population Healthy Nuclei (%) [5]: 50%; Population Hoechst High Intensity Objects (%) [5]: 33%; Population Membrane Permeable-Phenotype (%) [5]: 7%; Population Mitochondria Different-Phenotype (%) [5]: 1%; Population Mitotic Cells (%) [5]: 46%; Population Normal (%) [5]: 66%; Population Pyknosed Nuclei (%) [5]: 12%; Population Tubulin-Different-Phenotype (%) [5]: 5%; Total Cell Count [5]: 302; Population Apoptotic (%) [6]: 16%; Population Fragmented Nuclei (%) [6]: 68%; Population Healthy Nuclei (%) [6]: 22%; Population Hoechst High Intensity Objects (%) [6]: 34%; Population Membrane Permeable-Phenotype (%) [6]: 6%; Population Mitochondria Different-Phenotype (%) [6]: 13%; Population Mitotic Cells (%) [6]: 83%; Population Normal (%) [6]: 65%; Population Pyknosed Nuclei (%) [6]: 8%; Population Tubulin-Different-Phenotype (%) [6]: 13%; Total Cell Count [6]: 103; Population Apoptotic (%) [7]: 75%; Population Fragmented Nuclei (%) [7]: 23%; Population Healthy Nuclei (%) [7]: 64%; Population Hoechst High Intensity Objects (%) [7]: 17%; Population Membrane Permeable-Phenotype (%) [7]: 6%; Population Mitochondria Different-Phenotype (%) [7]: 0%; Population Mitotic Cells (%) [7]: 24%; Population Normal (%) [7]: 82%; Population Pyknosed Nuclei (%) [7]: 12%; Population Tubulin-Different-Phenotype (%) [7]: 0%; Total Cell Count [7]: 282; Population Apoptotic (%) [8]: 33%; Population Fragmented Nuclei (%) [8]: 60%; Population Healthy Nuclei (%) [8]: 34%; Population Hoechst High Intensity Objects (%) [8]: 33%; Population Membrane Permeable-Phenotype (%) [8]: 17%; Population Mitochondria Different-Phenotype (%) [8]: 11%; Population Mitotic Cells (%) [8]: 66%; Population Normal (%) [8]: 66%; Population Pyknosed Nuclei (%) [8]: 6%; Population Tubulin-Different-Phenotype (%) [8]: 11%; Total Cell Count [8]: 75
